pIC50: −log10 of the molar value.
Assays:
Squalene synthase = target: T1, Squalene synthase (Homo sapiens, UniProt P37268); assay: Inhibition of squalene synthase assessed as conversion of […] to [3H]squalene after 10 mins by scintillation counting
T1 sequence (P37268 whole entry): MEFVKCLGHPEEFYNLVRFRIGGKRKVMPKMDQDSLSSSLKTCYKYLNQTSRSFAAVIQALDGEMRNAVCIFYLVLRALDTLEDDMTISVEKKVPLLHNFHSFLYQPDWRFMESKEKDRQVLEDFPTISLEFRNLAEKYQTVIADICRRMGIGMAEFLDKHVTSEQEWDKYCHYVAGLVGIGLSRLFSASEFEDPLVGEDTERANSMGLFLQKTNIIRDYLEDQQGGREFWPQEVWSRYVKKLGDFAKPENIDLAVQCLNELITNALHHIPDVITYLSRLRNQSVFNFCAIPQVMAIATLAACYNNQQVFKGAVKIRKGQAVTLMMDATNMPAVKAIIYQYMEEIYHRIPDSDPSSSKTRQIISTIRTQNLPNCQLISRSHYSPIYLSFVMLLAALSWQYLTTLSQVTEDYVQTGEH
Procedure, shortened: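 Reaction started with farnesyl pyrophosphate plus 0.2 nM trans,trans-[1-3H]-FPP and run for 10 min at 37 °C. Extracted with chloroform/methanol/5 N NaOH, adjusted to 2 mM squalene; organic phase counted by scintillation. Mean of three experiments.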

[1] = Metabolic stability in human liver microsomes assessed as compound remaining after 60 mins; type: ADME, Microsome; details: read-out: Stability
Mus musculus = assay: Inhibition of hepatic cholesterol biosynthesis in NMRI mouse at 3 mg/kg, po administered 1 hr before administering [14C]mevalonate as substrate measured after 10 mins; type: functional

SMILES	pIC50 (Squalene synthase)	remaining at 1 h [1] [%]	inhibition in vivo at 3 mg/kg (Mus musculus) [%]
COc1cccc([C@H]2CN(CC(=O)N3CCC(C(=O)O)CC3)C(=O)[C@@H](CC(C)C)c3ccc(Cl)cc32)c1OC	< 4.70		
COc1cccc([C@@H]2CN(CC(=O)N3CCC(C(=O)O)CC3)C(=O)[C@H](CC(C)C)c3ccc(Cl)cc32)c1OC	6.66	89	47
CCOC(=O)CN1C[C@H](c2ccccc2Cl)c2cc(Cl)ccc2[C@@H](CC(C)C)C1=O (racemic)	< 4.70		
CC(C)C[C@H]1C(=O)N(CC(=O)O)C[C@H](c2ccccc2Cl)c2ccccc21 (racemic)	< 4.70		
CC(C)C[C@H]1C(=O)N(CC(=O)O)C[C@H](c2ccccc2)c2cc(Cl)ccc21 (racemic)	4.82		
COc1cccc([C@H]2CN(CC(=O)O)C(=O)[C@H](CC(C)C)c3ccc(Cl)cc32)c1OC (racemic)	5.92		
CC(C)C[C@H]1C(=O)N(CC(=O)NCCCCCC(=O)O)C[C@H](c2ccccc2Cl)c2cc(Cl)ccc21 (racemic)	5.62		
CC(C)C[C@H]1C(=O)N(CC(=O)N2CCC(CC(=O)O)CC2)C[C@H](c2ccccc2Cl)c2cc(Cl)ccc21 (racemic)	5.85	70	25
CC(C)C[C@H]1C(=O)N(CC(=O)N2CCC(C(=O)O)CC2)C[C@H](c2ccccc2Cl)c2cc(Cl)ccc21 (racemic)	6.03	53	25
COc1ccccc1[C@H]1CN(CC(=O)N2CCCCC2)C(=O)[C@H](CC(C)C)c2ccc(Cl)cc21 (racemic)	6.43	2	
COc1ccccc1[C@H]1CN(CC(=O)N2CCC(C(=O)O)CC2)C(=O)[C@H](CC(C)C)c2ccc(Cl)cc21 (racemic)	6.30	72	39
COc1cccc([C@H]2CN(CC(=O)N3CCC(C(=O)O)CC3)C(=O)[C@H](CC(C)C)c3ccc(Cl)cc32)c1OC (racemic)	6.35	78	

More lines, main results first:

pIC50 (Squalene synthase)	remaining at 1 h [1] [%]	SMILES	inhibition in vivo at 3 mg/kg (Mus musculus) [%]
5.48	60	CC(C)C[C@H]1C(=O)N(CC(=O)O)C[C@H](c2ccccc2Cl)c2cc(Cl)ccc21 (racemic)	
< 4.70		Cc1ccc2c(c1)[C@@H](c1ccccc1Cl)CN(CC(=O)O)C(=O)[C@@H]2CC(C)C (racemic)	
< 4.70		CC(C)C[C@H]1C(=O)N(CC(=O)O)C[C@H](c2ccccc2Cl)c2cc(F)ccc21 (racemic)	
5.26		C=C(C)C[C@H]1C(=O)N(CC(=O)O)C[C@H](c2ccccc2Cl)c2cc(Cl)ccc21 (racemic)	
< 4.70		CC(C)(O)C[C@H]1C(=O)N(CC(=O)O)C[C@H](c2ccccc2Cl)c2cc(Cl)ccc21 (racemic)	
< 4.70		O=C(O)CN1C[C@H](c2ccccc2Cl)c2cc(Cl)ccc2[C@@H](Cc2ccccc2)C1=O (racemic)	
5.66		CC(C)C[C@H]1C(=O)N(CC(=O)O)C[C@H](c2ccccc2Br)c2cc(Cl)ccc21 (racemic)	
5.72		COc1ccccc1[C@H]1CN(CC(=O)O)C(=O)[C@H](CC(C)C)c2ccc(Cl)cc21 (racemic)	

From ChEMBL document CHEMBL1759907, “Identification and optimization of tetrahydro-2H-3-benzazepin-2-ones as squalene synthase inhibitors” (Bioorg Med Chem Lett, 2011)
